Compound activity as filed in PubChem BioAssay.
PP5 primary – blocks human protein phosphatase 5 activity; P53041; purified PP5c, OMFP substrate fluorescence; inhibition, % at 6.7 µM; hit rate 0.18% among 320,000;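 active = inhibition above the campaign's mean inhibition across all tested compounds plus 3 SD, cut at about 9.5% in these data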;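 also: 0% = DMSO only and 100% = 100 µM cantharidin control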
PP1 inh – PP1-alpha (human) inhibition in PP5 counter-screen; purified PP1alpha, OMFP fluorescence; inhibition, % at 6.7 µM; AID 2235; P62136; hit rate 0.9% among 320,000;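 active = inhibition above the mean inhibition of all tested compounds plus 3 SD, computed separately for each screening campaign, cut at about 15% in these data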
TDP2 absorb – TDP2 (human) inhibition, absorbance primary screen. O95551. inhibition, % at 12.8 µM. recombinant TDP2, T5PNP hydrolysis, p-nitrophenol absorbance 415 nm. AID 720702. hit rate 0.34% among 370,000;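 active = inhibition above the mean of all tested compounds plus 3 SD, set per campaign, cut at about 25% in these data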;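 also: 0% = DMSO with enzyme and 100% = buffer with substrate but no TDP2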
Target sequence (O95551 whole entry, looked up): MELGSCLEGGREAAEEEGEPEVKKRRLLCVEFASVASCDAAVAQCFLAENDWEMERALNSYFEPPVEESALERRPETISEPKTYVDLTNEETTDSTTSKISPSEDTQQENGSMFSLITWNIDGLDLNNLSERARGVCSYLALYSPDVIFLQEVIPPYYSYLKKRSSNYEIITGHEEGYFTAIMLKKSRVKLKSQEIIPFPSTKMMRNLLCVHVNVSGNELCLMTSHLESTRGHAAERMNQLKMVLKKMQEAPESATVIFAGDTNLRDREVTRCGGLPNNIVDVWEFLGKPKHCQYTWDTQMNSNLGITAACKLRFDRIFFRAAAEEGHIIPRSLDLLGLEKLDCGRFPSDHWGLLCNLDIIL
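System – recombinant human TDP2 · Amount – 120 nM TDP2 per well · Buffer or medium – Mg2+-containing Tris-HCl buffer, pH 7.5 · Reagent – T5PNP substrate, 5 mM · Dosing – 12.8 µM single point, 1% DMSO · Incubation – 2 h at 37 °C · Measured by – epi absorbance · Read-out basis – percent inhibition · Benchmarks – high control without enzyme, low control DMSO plus TDP2 · Repeats – singlicate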
GSTO1 counter – blocks human GSTO1 in RBBP9 counter-screen | AID 1974 | hit rate 1.1% among 300,000 | inhibition, % at 5.96 µM | recombinant GSTO1, activity-based probe fluorescence polarization;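 active = inhibition above the campaign mean inhibition plus 3 SD, cut at about 35% in these data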;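 also: 0% = GSTO1-1 with DMSO and 100% = wells lacking GSTO1-1 enzyme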
Target sequence (P78417 whole entry, looked up): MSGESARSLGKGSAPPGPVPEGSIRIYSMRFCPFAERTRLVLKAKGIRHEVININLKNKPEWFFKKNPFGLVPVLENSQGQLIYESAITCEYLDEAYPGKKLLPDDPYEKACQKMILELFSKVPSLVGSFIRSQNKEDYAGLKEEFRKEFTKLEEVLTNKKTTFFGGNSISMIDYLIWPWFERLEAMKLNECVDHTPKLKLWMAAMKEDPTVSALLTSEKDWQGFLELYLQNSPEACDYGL
Apaf1 inhib – inhibitors of human Apaf-1 apoptosome | AID 489030 | inhibition, % at 20 µM | hit rate 0.71% among 330,000 | reconstituted apoptosome caspase-3 activity, DEVD-Rh110 fluorescence; active = inhibition of at least 40% at 20 µM;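 also: plate controls were DMSO wells for no effect and DEVD-CHO caspase inhibitor wells for full effect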
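Material: biochemical Apaf-1 apoptosome reconstitution. Medium: Hepes buffer, pH 7.5. Also added: cytochrome c activation, bis-DEVD rhodamine 110 substrate. Timing: 30 min compound preincubation, 50 min activation, room temperature. Measured by: rhodamine 110 fluorescence at Ex 480/Em 540 nm.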
GSTO1 confirm – confirmation of human GSTO1 inhibitors. hit rate 54% among 2,400. shares compounds with GSTO1 counter. recombinant GSTO1, probe fluorescence polarization. inhibition, % at 5.96 µM. AID 2176;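 active = inhibition above the primary screen's cutoff, its mean inhibition plus 3 SD, cut at about 35% in these data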;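 also: loss of polarization as inhibitors block binding of rhodamine sulfonate ester activity probe; 0% = GSTO1 with DMSO and 100% = wells lacking GSTO1 enzyme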
PP5 inh confirm – PP5 (human) inhibition, confirmation. shares compounds with PP5 primary. Purified PP5, fluorogenic phosphatase substrate, fluorescence. inhibition, % at 6.7 µM. hit rate 22% among 460. AID 2331; in the data active = inhibition above about 9.5%
PP1 inh counter – counter-screen for PP5 inhibitors: human PP1 phosphatase inhibition; inhibition, % at 6.7 µM; shares compounds with PP5 primary; hit rate 4% among 460; PP1 enzyme, fluorescent phosphatase substrate; in the data active = inhibition above about 16%
Apaf-1 inh conf – Apaf-1 inhibition, single-dose confirmed; shares compounds with Apaf1 inhib; reconstituted apoptosome, caspase-3 DEVD-Rh110 fluorescence; inhibition, % at 20 µM; hit rate 25% among 1,800; AID 504614;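 active = mean inhibition of at least 40% at 20 µM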;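 also: plate controls were DMSO wells for no effect and DEVD-CHO caspase inhibitor control wells for full effect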
Rh110 interf inh – interferes with Rh110 fluorescence, flagging false Apaf-1 inhibitors | shares compounds with Apaf1 inhib | Rh110 fluorescence interference, quenched caspase reaction | activation (fluorescence interference), % at 20 µM | 1,800 tested, under 10 active | AID 504615;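 active = signal rise of 40% or more at 20 µM, treated as a fluorescence artifact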
Fluor interf inh – Apaf-1 inhibitor counter-screen fluorescence artifact | shares compounds with Apaf1 inhib | fluorescence interference counterscreen, Apaf-1 assay format | IC50, µM | 460 tested, under 10 active; call rule not given here
Active calls of the source: *. A selection: hits, their analogues and other compounds. The true share with any hit is near 2.1%.

How did C(=Nc1cccc2c(N=Cc3ccco3)cccc12)c1ccco1 do in these assays?
PP5 primary: -1; PP1 inh: 2; GSTO1 counter: 40*; Apaf1 inhib: 92*; GSTO1 confirm: 3; Apaf-1 inh conf: 28; Rh110 interf inh: 0

What do the screens show for `CC1(OC(=O)C2CCCC2)C(=O)C=C2C=C(c3ccsc3)N(CCCCO)C=C2C1=O` (centres undefined)?
PP5 primary: 10*; PP1 inh: 0; TDP2 absorb: 22; GSTO1 counter: 44*; Apaf1 inhib: 54*; GSTO1 confirm: 6; PP5 inh confirm: 44*; PP1 inh counter: 18*; Apaf-1 inh conf: 36; Rh110 interf inh: 0

Results for Cc1ccc(C)c(S(=O)(=O)C(C#N)c2nc3ccccc3nc2N2CCCC2)c1 (centres undefined) ?
PP5 primary: 2; PP1 inh: 1; TDP2 absorb: 8; GSTO1 counter: 66*; Apaf1 inhib: 87*; GSTO1 confirm: 31; Apaf-1 inh conf: 12; Rh110 interf inh: 1

Results for COc1cc(NCc2ccccc2)c2ncn(C(C)C)c2c1 ?
PP5 primary: 3; PP1 inh: -2; TDP2 absorb: -2; Apaf1 inhib: 13

How did Nc1[nH]c(C(=O)c2ccccc2)c(-c2ccc(Cl)cc2)c1C(=O)NCCC1=CCCCC1 do in these assays?
TDP2 absorb: 10

How did CC(=O)OCCCNc1cc(Sc2nc3ccccc3s2)c2nonc2c1[N+](=O)[O-] do in these assays?
PP5 primary: 6; PP1 inh: 1; GSTO1 counter: 45*; Apaf1 inhib: 96*; GSTO1 confirm: 7; Apaf-1 inh conf: 29; Rh110 interf inh: 1

Results for O=C(CN1C2CCCC1CC(NC(=O)c1ccco1)C2)Nc1ccccc1 (centres undefined) ?
PP5 primary: -1; PP1 inh: -6; TDP2 absorb: 2; GSTO1 counter: 10; Apaf1 inhib: 2

Results for C[C@@H]1CN([C@@H](C)CO)C(=O)CCCn2nncc2CO[C@H]1CN(C)CC1CC1 ?
TDP2 absorb: 1

What do the screens show for `COc1ccc(-c2ccnc3nc(N4CCOCC4)nn23)cc1`?
PP5 primary: 2; PP1 inh: -12; TDP2 absorb: -7; GSTO1 counter: -5; Apaf1 inhib: 0

What do the screens show for `CCCC[n+]1ccn(C2=C([O-])c3ccccc3C(=O)/C2=N\S(=O)(=O)c2ccc(Cl)cc2)c1`?
PP5 primary: -1; PP1 inh: -1; TDP2 absorb: 11; GSTO1 counter: 75*; Apaf1 inhib: 52*; GSTO1 confirm: 71*; Apaf-1 inh conf: 56*; Rh110 interf inh: 15; Fluor interf inh: >100

What do the screens show for `CC1=NN(c2ccc(C(F)(F)F)cn2)C(=O)C1`?
PP5 primary: 4; PP1 inh: 0; TDP2 absorb: -4; GSTO1 counter: 44*; Apaf1 inhib: 62*; GSTO1 confirm: 30; Apaf-1 inh conf: 61*; Rh110 interf inh: -4; Fluor interf inh: >100

What do the screens show for `Cc1ccc(S(=O)(=O)n2ccc(-c3c(-c4ccccc4)noc3C)n2)cc1`?
TDP2 absorb: 0

What do the screens show for `O=C1NC(Cc2ccc(O)cc2)c2nc3ccc(F)cc3c(=O)n2-c2cc3ccccc3cc21` (centres undefined)?
TDP2 absorb: 2

What do the screens show for `O=C1c2ccccc2C(=O)c2[nH]c(=O)[nH]c21`?
PP5 primary: 0; PP1 inh: 3; TDP2 absorb: 38*; GSTO1 counter: 64*; Apaf1 inhib: 80*; GSTO1 confirm: 62*; Apaf-1 inh conf: 75*; Rh110 interf inh: -2; Fluor interf inh: >100

How did CC1=NN(c2ccc(Br)cc2)C(=O)/C1=C/c1cccs1 do in these assays?
PP5 primary: 7; PP1 inh: -1; TDP2 absorb: 17; GSTO1 counter: 45*; Apaf1 inhib: 96*; GSTO1 confirm: 17; Apaf-1 inh conf: 19; Rh110 interf inh: 0

Results for Cc1ccc(NC(=S)Nc2cccc3ccccc23)cc1 ?
PP5 primary: 6; PP1 inh: 0; TDP2 absorb: -5; GSTO1 counter: 2; Apaf1 inhib: 31

What do the screens show for `Nc1[nH]c(C(=O)c2ccccc2)c(-c2ccc3ccccc3c2)c1C(=O)NCc1ccc(-c2ccccc2)cc1`?
TDP2 absorb: 7

How did Cc1cc(C)cc(N(CC(=O)NC2CCC(C)CC2)S(=O)(=O)c2ccc(Br)s2)c1 (centres undefined) do in these assays?
TDP2 absorb: 7

How did N#CC(c1nc2ccccc2nc1N1CCCC1)S(=O)(=O)c1ccccc1 (centres undefined) do in these assays?
PP5 primary: 1; PP1 inh: 8; TDP2 absorb: 1; GSTO1 counter: 53*; Apaf1 inhib: 64*; GSTO1 confirm: 56*; Apaf-1 inh conf: 13; Rh110 interf inh: 3

Results for CCN1CCN(C(C(=O)NC2CCCCC2)C2CC2)CC1 (centres undefined) ?
TDP2 absorb: 3

What do the screens show for `O=C1NN(c2cccc(Br)c2)C(=O)/C1=C/c1cccs1`?
PP5 primary: 1; PP1 inh: 1; TDP2 absorb: -3; GSTO1 counter: 0; Apaf1 inhib: 11

Results for Cc1cc2nc3ccc(N(C)C)cc3nc2cc1N ?
PP5 primary: 1; PP1 inh: 1; TDP2 absorb: -2; GSTO1 counter: 47*; Apaf1 inhib: 90*; GSTO1 confirm: 42*; Apaf-1 inh conf: 63*; Rh110 interf inh: 5; Fluor interf inh: >100

How did COc1ccc(Nc2ccc3c(c2)=NC2(CCCCC2)[N+]=3[O-])cc1 do in these assays?
PP5 primary: 3; PP1 inh: 3; TDP2 absorb: -9; GSTO1 counter: 54*; Apaf1 inhib: 80*; GSTO1 confirm: 31; Apaf-1 inh conf: 70*; Rh110 interf inh: 12; Fluor interf inh: >100
